# Source: PubChem BioAssay (several laboratories)
# FN deposit inh: inhibitors of fibronectin matrix deposition, primary screen, AH1F cells, Alexa488-fibronectin fluorescence, plate reader | 0.086% of 350,000 active | AH1F fibroblasts, overnight | inhibition, % at 12.6 µM;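 active = mean inhibition across replicates of 30% or more, regardless of how many single replicates reach that level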;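 note: positive control wells lacked labelled fibronectin entirely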
#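 test system = AH1F fibroblasts assembling fluorescent fibronectin matrix | quantity = 10000 AH1F cells per well | buffer or medium = DMEM plus 2% serum, read in PBS | doses = single dose, pinned | incubation = 1 h cell attachment, overnight exposure to compound and label | detection = fluorescence at 485 nm excitation, 525 nm emission | read-out basis = inhibition from reduced deposited-fibronectin fluorescence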
# SR-BI HDL uptake: inhibitors of SR-BI mediated HDL lipid uptake, primary screen, ldlA[mSR-BI] cells, fluorescence, single point; ldlA[mSR-BI] CHO cells, DiI-HDL uptake fluorescence, 3 h; Scavenger receptor class B member 1 (Mus musculus), Q61009; inhibition, % at 12.5 µM; 0.96% of 320,000 active;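 active = mean replicate inhibition of at least 70% and a set share of replicates each scoring 70 or more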;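 note: 0% = median of neutral control wells and 100% = median of positive control wells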
# Target sequence (Q61009 whole entry, looked up): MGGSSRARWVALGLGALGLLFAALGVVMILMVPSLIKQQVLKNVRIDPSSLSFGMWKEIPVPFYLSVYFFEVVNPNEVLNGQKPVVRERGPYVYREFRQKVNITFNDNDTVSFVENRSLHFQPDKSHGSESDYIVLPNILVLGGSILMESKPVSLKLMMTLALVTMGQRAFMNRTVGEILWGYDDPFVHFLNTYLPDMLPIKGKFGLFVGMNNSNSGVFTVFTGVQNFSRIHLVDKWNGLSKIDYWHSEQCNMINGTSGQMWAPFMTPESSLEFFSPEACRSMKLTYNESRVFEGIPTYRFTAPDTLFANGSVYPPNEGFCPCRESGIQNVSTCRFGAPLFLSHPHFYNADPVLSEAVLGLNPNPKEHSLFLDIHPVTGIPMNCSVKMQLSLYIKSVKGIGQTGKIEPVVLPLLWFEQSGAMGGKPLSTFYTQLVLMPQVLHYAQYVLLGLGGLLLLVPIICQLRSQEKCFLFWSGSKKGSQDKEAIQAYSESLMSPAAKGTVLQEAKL
# Efflux pump inh: inhibitors of Candida efflux pumps in yeast, primary screen, S. cerevisiae, Nile Red, multiplex; S. cerevisiae Candida pump triplex; 0.44% of 330,000 active; inhibition, % at 10 µM;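 active = plate passing quality check with inhibition over a set limit, or well fluorescence over plate mean plus 4 SD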;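 note: Nile Red retained in pooled yeast measured as flow cytometry median fluorescence; 0% = buffer negative control and 100% = Enniatin B positive control; higher means more Nile Red kept so more efflux inhibition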
# SR-BI uptake up: activators of SR-BI mediated DiI-HDL uptake, primary screen, ldlA[mSR-BI] CHO cells, DiI fluorescence; 3 h; 100 = double the neutral-control signal; activation, % at 12.5 µM; 0.096% of 320,000 active; AID 504775, 2011;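 active = mean replicate activation of at least 60% and every replicate at or above 60%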;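 note: 0% = median plate neutral-control signal and 100% = twice that signal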
#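 Assay system: CHO ldlA[mSR-BI] cells, LDL receptor-null, SR-BI overexpressing; medium: Ham's F12 with 0.5% BSA, HEPES 25 mM, pH 7.4; also added: DiI-HDL 10 µg/mL; timing: 3 h uptake period with compound, 37 °C; signal: DiI fluorescence, bottom read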
# CaV13 FRET inh: Disruptors of the CACNA1D IQ motif to Ca2+-dependent inactivation inhibitor domain association, primary screening, Förster resonance energy transfer in intact living … | HEK cells, CFP/YFP FRET ICDI-IQ, plate reader, 10 min; percent FRET-ratio fall versus neutral wells | inhibition, % at 12.3 µM | 0.098% of 340,000 active | AID 743397;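 active = mean replicate inhibition of at least 30% and at least 1% of replicates passing that level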;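 note: 0% = median of the neutral control wells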
# * hit, by the source's call; ? = inconclusive; . = no result shown; + = active, no number. A selection: hits, their analogues and other compounds. The true share with any hit is near 1.2%.
SMILES,FN deposit inh,SR-BI HDL uptake,Efflux pump inh,SR-BI uptake up,CaV13 FRET inh
O=[N+]([O-])c1ccc(NC(=S)N2CCN(c3ccccc3)CC2)cc1,19.3,-75.2,-0.3,75.2*,-2.6
COc1cc(/C=N/NC(=O)c2cccnc2)ccc1OCC(=O)Nc1c(C)cc(C)cc1C,-5.3,71.0*,0.1,-71.0,-5.8
N#Cc1ccc(-c2ccc(C3[C@H]4CNC[C@@H]3N4C(=O)NC3CCCCC3)cc2)cc1 (some centres not stated),-3.7,.,.,.,.
COc1cc(NC(=O)c2ccccc2)c(OC)cc1NC(=O)CN1C(=O)NC2(CCCCC2)C1=O,3.5,77.2*,-0.1,-77.2,-4.6
COc1ccc(-c2cn3c(C)c(C(=O)Nc4ccncc4)sc3n2)cc1,10.6,83.4*,-0.1,-83.4,-6.6
COc1cccc(/C=C/C(=O)OCC(=O)c2c[nH]c3ccccc23)c1,-13.1,5.5,0.1,-5.5,-2.9
C[C@@H]1CN([C@H](C)CO)C(=O)c2cccc(NC(=O)Nc3ccccc3)c2O[C@@H]1CN(C)Cc1ccc(Cl)c(Cl)c1,-6.8,.,.,.,.
CCOc1cccc(C(=O)Nc2nc(-c3ccc(S(=O)(=O)N4CCOCC4)cc3)cs2)c1,.,78.6*,0.2,-78.6,.
COc1cc(NC2CCCCC2O)c2nc(-c3ccc(Cl)cc3)ccc2c1 (configuration not stated),6.2,80.1*,-0.1,-80.1,-4.3
O=C(Nc1nccs1)c1ccc(-c2cccc([N+](=O)[O-])c2)o1,-1.0,57.5,0.0,-57.4,1.8
O=C(c1ccco1)N1CCN(C(=O)C2CC2)CC1,2.1,-67.1,-0.1,67.1*,-5.2
CCOC(=O)C1=C(C)NC(=S)NC1c1ccc(OCC(=O)N2CCCCCC2)c(OC)c1 (configuration not stated),3.5,?,0.3,-70.8,-2.4
COc1cc(/C=C/C(=O)Nc2ccncc2)cc(OC)c1OC,-5.1,36.1,0.3,-36.1,-5.1
CCOc1ccc2nc(NCCCNC(=O)c3cc(OC)c(OC)c(OC)c3)c(C#N)cc2c1,-0.1,.,0.0,.,+
Cc1ccc(-c2csc(=Nc3cccnc3)n2CCCN2CCCC2=O)cc1C,0.7,-74.3,-2.1,74.3*,-5.4
C/C(=N/NC(N)=S)c1cc2ccc(O)cc2oc1=O,0.6,84.3*,0.2,-84.3,0.8
Clc1ccc(-c2n[nH]c3c2CCCC3)cc1,-2.2,9.5,0.2,-9.5,3.4
COc1cccc(-c2cnc3c(c2)C(=O)N([C@H](C)CO)C[C@H](C)[C@H](CN(C)Cc2ccc(C(=O)O)cc2)O3)c1,3.5,.,.,.,.
CCOC(=O)c1c(NC(=O)C2=C(C)NC(=S)NC2c2ccc(F)cc2F)sc(C)c1C (configuration not stated),-12.7,52.5,-0.3,-52.5,-14.1
C[C@@H]1CN([C@@H](C)CO)C(=O)c2cc(-c3ccccc3)cnc2O[C@H]1CN(C)C(=O)c1cccc(F)c1,-25.3,.,.,.,.
CN1C(=O)c2cc(NC(=O)C3CCCC3)ccc2OC[C@H]2O[C@H](CC(=O)NCC(F)(F)F)CC[C@@H]21,-3.6,.,.,.,.
Cn1ccc(NC(=O)c2ccc(Cl)cc2Cl)n1,-1.1,3.8,-0.1,-3.8,-2.0
Cc1cc(N(C)C(=O)c2ccc3c(c2)S(=O)(=O)c2cc(Cl)ccc2C3=O)c(C(F)(F)F)o1,-2.3,74.1*,-0.1,-74.1,-4.7
C[C@@H]1CN([C@H](C)CO)C(=O)c2cc(NC(=O)Nc3ccc(C(F)(F)F)cc3)ccc2O[C@H]1CN(C)S(=O)(=O)c1ccc(Cl)cc1,-9.9,-73.5,0.4,73.5*,-2.7
Cc1c(-c2ccc(Br)cc2)nc2ccccn12,-2.0,18.4,0.4,-18.4,-4.9
COc1ccc(-c2cnc3c(c2)C(=O)N([C@H](C)CO)C[C@H](C)[C@H](CN(C)S(=O)(=O)c2ccc(OC)cc2)O3)cc1,-1.8,.,.,.,.
O=C(N/N=C/c1ccc([N+](=O)[O-])o1)c1cc(-c2ccncc2)nc2ccccc12,14.2,41.4,0.0,-41.4,-7.9
